Reference: publication PMC4824005 (Nature structural & molecular biology, 2015)
Non-standard residues stand in square brackets, D forms with d. No end group written: not given here. *: point of attachment. Biotin = O=C1N[C@H]2[C@H](CS[C@H]2CCCCC(=O)*)N1; pY = N[C@@H](Cc1ccc(OP(=O)(O)O)cc1)C(=O)O; AHA = not defined here

Key:
[1] = test system: Shc1 phosphorylated at Tyr239 and Tyr240 in MCF10A cells; experiment: Immunoblot of dual Shc1 phosphorylation in MCF10A cells; format: cell-based; conditions: dasatinib 250 or 500nM pretreatment 1 hour, then 1ng/mL EGF 3 min
In short: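 MCF10A cells (STR-authenticated, mycoplasma-free) were kept in HuMEC medium and held 16 h in growth-factor-free medium before pretreatment with test compound and EGF stimulation. Cells were lysed in RIPA buffer containing protease and phosphatase inhibitors. Lysates were separated by SDS-PAGE, transferred to nitrocellulose and immunoblotted with phospho-Shc and total Shc antibodies.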

[2] = test system: Src; experiment: HPLC and LC-MS/MS analysis of Src kinase reaction with Shc1 Y-Y peptide; format: biochemical; conditions: 5μM Src, 500μM Shc1 peptide, 1mM ATP
In short: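 Recombinant Src (5μM final) was reacted with 500μM unmodified Shc1 peptide and 1mM ATP. Timed aliquots were EDTA-quenched, then run on C18 reversed-phase HPLC (0–30% acetonitrile/0.1% TFA over 30 min, 1.0 ml/min, A220), with peaks assigned from standards. The peak was analysed by nanoflow LC/MS/MS on an Orbitrap with CID and database search (FDR <1.5%, manual check). Site occupancy was taken from spectral counts per pTyr site.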

[3] = target: T1, EGFR (Homo sapiens, UniProt P00533); experiment: EGFR steady-state kinetics with Shc1 peptides; format: biochemical; conditions: peptide primed at Tyr240 vs unmodified peptide
In short: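 Recombinant EGFR kinase domain (residues 696–1022) at 100nM was incubated with Shc1 Tyr239-region peptides carrying added C-terminal lysines (0–12mM) in 50mM Tris pH 7.5, 10mM MgCl₂, 10mM MnCl₂, 2mM DTT with 2μCi γ-³²P-ATP/reaction, 30 min at 30°. Reactions were spotted on P81 paper, washed with 75mM H₃PO₄ and scintillation-counted. Initial rates (<5% substrate consumed) were fitted to Michaelis–Menten by nonlinear least squares; three experiments, each in triplicate.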

[4] = target: T1, EGFR; experiment: HPLC and LC-MS/MS analysis of EGFR kinase reaction with Shc1 Y-Y peptide; format: biochemical; conditions: no pY-pY peptides detected in HPLC analysis of EGFR reaction (Fig. 2c)
[5] = test system: Grb2; conditions: doubly phosphorylated (Tyr239 and Tyr240) Shc1; cited from earlier work

With `Cc1nc(Nc2ncc(C(=O)Nc3c(C)cccc3Cl)s2)cc(N2CCN(CCO)CC2)n1` [dasatinib, reference compound] the “inhibition of EGF-induced dual phosphorylation of Shc1” value [1] was “almost completely abolished”.

In the case of PDHQYYNDAKKK [Y-Y], the “product of Src phosphorylation by HPLC” value [2] is reported as “mono-phosphorylated peptides were the predominant product”.

For PDHQYpYNDAKKK [Y-pY], the “decrease of Km by priming phosphorylation” value [3] was “approximately 4 fold”.

For PDHQpYYNDAKKK [pY-Y], the “further phosphorylation by EGFR” value [4] was “not a substrate for further phosphorylation by EGFR”.

For “doubly phosphorylated Shc1: Shc1 doubly phosphorylated at Tyr239 and Tyr240, literature ref 31 ({Biotin-AHA}-DHQ[pY][pY]NDFPGKE; reading uncertain)”, the “increase in affinity for Grb2 vs phosphorylation at Tyr239 alone” value [5] is listed as 3 fold.
